Assays:
[1] = Cytotoxicity against HSF cells assessed as cell viability at 1 uM after 24 hrs by MTT assay relative to control; format: cell-based; conditions: human, read-out: Activity
Summary of the method: (§1)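 Normal human skin fibroblasts (HSF, primary line) were exposed to DMSO-dissolved compound for 24 h. Viability was read by MTT tetrazolium reduction and expressed against untreated control set at 100%.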

[2] = Cytotoxicity against HSF cells assessed as cell viability at 50 uM after 24 hrs by MTT assay relative to control; format: cell-based; conditions: human, read-out: Activity; summary of the method: as §1
[3] = Cytotoxicity against HSF cells assessed as cell viability at 100 uM after 24 hrs by MTT assay relative to control; format: cell-based; conditions: human, read-out: Activity; summary of the method: as §1
[4] = tested on: Jurkat; experiment: Cytotoxicity against human Jurkat cells assessed as cell viability at 1 uM after 24 hrs by MTT assay relative to control; format: functional; conditions: read-out: Activity
Summary of the method: (§2)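 Jurkat T-cell leukaemia line grown in RPMI 1640 with 10% FBS, 2 mM L-glutamine and gentamycin at 37 °C, 5% CO2, kept in log phase. Compounds were dissolved in DMSO and applied for 24 h. Cells were washed in HEPES-buffered medium (pH 7.4) and given MTT at 0.5 mg/mL for 45 min at 37 °C. Formazan was dissolved in DMSO and read at 570 nm. Viability is % of control, from three independent measurements.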

[5] = tested on: Jurkat; experiment: Cytotoxicity against human Jurkat cells assessed as cell viability at 50 uM after 24 hrs by MTT assay relative to control; format: functional; conditions: read-out: Activity; summary of the method: as §2
[6] = tested on: Jurkat; experiment: Cytotoxicity against human Jurkat cells assessed as cell viability at 100 uM after 24 hrs by MTT assay relative to control; format: functional; conditions: read-out: Activity; summary of the method: as §2
[7] = Growth inhibition of human LS180 cells assessed as BrdU incorporation after 72 hrs by spectrophotometry; format: functional, cell-based; conditions: LS180, 72 h
Summary of the method: (§3)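 Cancer cells were seeded at 10⁴ cells/mL, preincubated, then exposed for 72 h to DMSO-dissolved compound. Growth was read by BrdU labelling with ELISA spectrophotometry. IC50 was taken from 72 h dose–survival curves. Triplicates.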

[8] = tested on: SiHa; experiment: Growth inhibition of human SiHa cells assessed as BrdU incorporation after 72 hrs by spectrophotometry; format: functional, cell-based; summary of the method: as §3
[9] = tested on: T47D; experiment: Growth inhibition of human T47D cells assessed as BrdU incorporation after 72 hrs by spectrophotometry; format: functional, cell-based; summary of the method: as §3
[10] = tested on: Jurkat; experiment: Cytotoxicity against human Jurkat cells assessed as decrease in cell viability after 24 hrs by MTT assay; format: functional, cell-based
Summary of the method: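 Jurkat cells grown in RPMI 1640/10% FBS at 37 °C, 5% CO2, with 24 h exposure to DMSO-dissolved compound. Read-out was MTT reduction: 0.5 mg/mL in HEPES-buffered medium for 45 min, formazan in DMSO, absorbance at 570 nm. IC50 was taken from 24 h dose–survival curves.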

[11] = tested on: Mus musculus; experiment: Neurotoxicity in ip dosed Swiss albino mouse assessed as impair in motor coordination at 0.1 LD50 concentration by rotarod test; format: toxicity, organism-based; conditions: in vivo
Summary of the method: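 Male Albino Swiss mice (20-25 g), housed 8-10 per cage at 20 ± 1 °C on a 12/12 h light-dark cycle with food and water ad libitum. Randomized groups of 10. Compound given i.p. as a suspension in 3% Tween 80 at 10 mL kg^-1; controls received the same volume of vehicle. Tests run 8 a.m.-3 p.m.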

[12] = Growth inhibition of HSF cells assessed as BrdU incorporation at 36.7 uM after 72 hrs by spectrophotometry; format: cell-based; conditions: human, read-out: GI
Summary of the method: (§4)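 Cells were seeded at 10⁴ cells/mL and preincubated. Compounds were dissolved in DMSO and added at two fixed concentrations, then incubated for 72 h. End-point was BrdU labelling with ELISA detection, read spectrophotometrically. Result is % growth inhibition versus untreated controls. Triplicates.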

[13] = tested on: Vero; experiment: Growth inhibition of african green monkey Vero cells assessed as BrdU incorporation at 36.7 uM after 72 hrs by spectrophotometry; format: cell-based; conditions: chlorocebus sabaeus; summary of the method: as §4
[14] = Growth inhibition of human LS180 cells assessed as BrdU incorporation at 36.7 uM after 72 hrs by spectrophotometry; format: functional; conditions: LS180, 72 h, read-out: GI; summary of the method: as §4
[15] = tested on: SiHa; experiment: Growth inhibition of human SiHa cells assessed as BrdU incorporation at 36.7 uM after 72 hrs by spectrophotometry; format: functional; conditions: read-out: GI; summary of the method: as §4
[16] = tested on: T47D; experiment: Growth inhibition of human T47D cells assessed as BrdU incorporation at 36.7 uM after 72 hrs by spectrophotometry; format: functional; conditions: read-out: GI
Summary of the method: (§5)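 Each cell line was seeded at 10⁴ cells per mL and preincubated. Test agents were dissolved in DMSO, added at two examined concentrations (10 and 50 per mL by mass), and incubated for 72 h. The end-point was BrdU labeling and detection kit III read on an ELISA reader. Percent growth inhibition was calculated against untreated controls, in triplicate.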

[17] = Growth inhibition of HSF cells assessed as BrdU incorporation at 183.6 uM after 72 hrs by spectrophotometry; format: cell-based; conditions: human, read-out: GI; summary of the method: as §4
[18] = Growth inhibition of african green monkey Vero cells assessed as BrdU incorporation at 183.6 uM after 72 hrs by spectrophotometry; format: cell-based; conditions: chlorocebus sabaeus, read-out: GI; summary of the method: as §4
[19] = Growth inhibition of human LS180 cells assessed as BrdU incorporation at 183.6 uM after 72 hrs by spectrophotometry; format: functional; conditions: LS180, 72 h, read-out: GI; summary of the method: as §4
[20] = tested on: SiHa; experiment: Growth inhibition of human SiHa cells assessed as BrdU incorporation at 183.6 uM after 72 hrs by spectrophotometry; format: functional; conditions: read-out: GI; summary of the method: as §4
[21] = tested on: T47D; experiment: Growth inhibition of human T47D cells assessed as BrdU incorporation at 183.6 uM after 72 hrs by spectrophotometry; format: functional; conditions: read-out: GI; summary of the method: as §5
[22] = Growth inhibition of HSF cells assessed as BrdU incorporation at 34.9 uM after 72 hrs by spectrophotometry; format: cell-based; conditions: human, read-out: GI; summary of the method: as §4
[23] = tested on: Vero; experiment: Growth inhibition of african green monkey Vero cells assessed as BrdU incorporation at 34.9 uM after 72 hrs by spectrophotometry; format: cell-based; conditions: chlorocebus sabaeus; summary of the method: as §4
[24] = Growth inhibition of human LS180 cells assessed as BrdU incorporation at 34.9 uM after 72 hrs by spectrophotometry; format: functional; conditions: LS180, 72 h, read-out: GI; summary of the method: as §4
[25] = tested on: SiHa; experiment: Growth inhibition of human SiHa cells assessed as BrdU incorporation at 34.9 uM after 72 hrs by spectrophotometry; format: functional; conditions: read-out: GI; summary of the method: as §4
[26] = tested on: T47D; experiment: Growth inhibition of human T47D cells assessed as BrdU incorporation at 34.9 uM after 72 hrs by spectrophotometry; format: functional; conditions: read-out: GI; summary of the method: as §5
[27] = Growth inhibition of HSF cells assessed as BrdU incorporation at 174.6 uM after 72 hrs by spectrophotometry; format: cell-based; conditions: human; summary of the method: as §4
[28] = Growth inhibition of african green monkey Vero cells assessed as BrdU incorporation at 174.6 uM after 72 hrs by spectrophotometry; format: cell-based; conditions: chlorocebus sabaeus, read-out: GI; summary of the method: as §4
[29] = Growth inhibition of human LS180 cells assessed as BrdU incorporation at 174.6 uM after 72 hrs by spectrophotometry; format: functional; conditions: LS180, 72 h, read-out: GI; summary of the method: as §4
[30] = tested on: SiHa; experiment: Growth inhibition of human SiHa cells assessed as BrdU incorporation at 174.6 uM after 72 hrs by spectrophotometry; format: functional; conditions: read-out: GI; summary of the method: as §4
[31] = tested on: T47D; experiment: Growth inhibition of human T47D cells assessed as BrdU incorporation at 174.6 uM after 72 hrs by spectrophotometry; format: functional; conditions: read-out: GI; summary of the method: as §5

Row | Compound | viability at 24 h, 1 µM [1] [%] | viability at 24 h, 50 µM [2] [%] | viability at 24 h, 100 µM [3] [%] | viability at 1 µM [4] [%] | viability at 50 µM [5] [%] | viability at 100 µM [6] [%] | IC50 [7] [µM] | IC50 [8] [µM] | IC50 [9] [µM] | IC50 [10] [µM] | Activity [11] | also measured
1 | CCOC(=O)c1nnc2n(c1=O)CCN2c1ccc(Cl)c(Cl)c1 | 102 | 84 | 85 | 91 | 28 | 23 | > 100 | > 100 | > 100 | 32.2 | Non-toxic | 
2 | NNC(=O)c1nnc2n(c1=O)CCN2c1ccccc1 | 82 | 83 | 82 | 89 | 82 | 33 | > 100 | > 100 | > 100 | 85.5 | Non-toxic | inhibition at 72 h, 36.7 µM [12]: 16%; growth inhibition (GI) [13]: 2%; inhibition of growth at 36.7 µM [14]: 0%; inhibition of growth at 36.7 µM [15]: 0%; inhibition of growth at 36.7 µM [16]: 4%; inhibition at 72 h, 183.6 µM [17]: 20%; inhibition at 72 h, 183.6 µM [18]: 0%; inhibition of growth at 183.6 µM [19]: 15%; inhibition of growth at 183.6 µM [20]: 0%; inhibition of growth at 183.6 µM [21]: 9%
3 | Cc1ccc(N2CCn3c2nnc(C(=O)NN)c3=O)cc1 | 109 | 111 | 95 | 93 | 87 | 79 |  |  |  |  |  | inhibition at 72 h, 34.9 µM [22]: 0%; growth inhibition (GI) [23]: 2%; inhibition of growth at 34.9 µM [24]: 0%; inhibition of growth at 34.9 µM [25]: 11%; inhibition of growth at 34.9 µM [26]: 5%; growth inhibition (GI) [27]: 0%; inhibition at 72 h, 174.6 µM [28]: 0%; inhibition of growth at 174.6 µM [29]: 14%; inhibition of growth at 174.6 µM [30]: 9%; inhibition of growth at 174.6 µM [31]: 8%
4 | CCOC(=O)c1nnc2n(c1=O)CCN2c1ccc(OC)cc1 | 104 | 100 | 97 | 118 | 110 | 110 |  |  |  |  |  | 

From ChEMBL document CHEMBL1141657, “Synthesis, structure elucidation and identification of antitumoural properties of novel fused 1,2,4-triazine aryl derivatives” (Eur J Med Chem, 2008)
